Legend:
Assay type in all cases: functional
NCI/ADR-RES = assay: Antitumor activity against human NCI/ADR-RES cells after 48 hrs by SRB assay
How it was run: (§1)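 NCI60 panel in RPMI 1640 with 5% FBS and 2 mM L-glutamine. Cells were plated at 5000–40,000/well by doubling time, held 24 h, then time-zero plates were TCA-fixed. Five concentrations (10-fold or half-log dilutions of DMSO stocks) were applied for 48 h at 37 °C, 5% CO2. Cells were fixed with cold TCA (10% final adherent, 16% suspension) and stained with 0.4% SRB. Bound dye was dissolved in 10 mM Tris and read at 515 nm. GI50, TGI and LC50 were calculated per line.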

786-0 = assay: Antitumor activity against human 786-0 cells after 48 hrs by SRB assay; conditions: 786-0, 48 h; how it was run: as §1
SNB-75 = assay: Antitumor activity against human SNB75 cells after 48 hrs by SRB assay; conditions: SNB-75, 48 h; for CC50: read-out: LC50 (the source's name)
How it was run: (§2)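 NCI60 panel cells grown in RPMI 1640 with 5% FBS and 2 mM L-glutamine, plated at 5000–40,000 cells/well and preincubated 24 h at 37 °C, 5% CO₂. Compound was added from DMSO at five concentrations, 10-fold or 1/2 log dilutions, then incubated 48 h.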

HCT-15 = assay: Antiproliferative activity against human HCT15 cells after 48 hrs by SRB assay; conditions: HCT-15, 48 h
How it was run: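 NCI60 screen: cells grown in RPMI 1640 with 5% FBS and 2 mM L-glutamine, plated at 5000–40,000 cells/well by doubling time, preincubated 24 h at 37 °C with 5% CO2. Compounds were diluted from DMSO stocks and given for 48 h, at five concentrations for dose response. A time-zero plate was TCA-fixed. Cells were TCA-fixed, stained with 0.4% SRB and read at 515 nm, with growth expressed relative to untreated controls.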

SN12C = assay: Antitumor activity against human SN12C cells after 48 hrs by SRB assay; how it was run: as §2
NCI-H460 = assay: Antitumor activity against human NCI-H460 cells after 48 hrs by SRB assay; conditions: NCI-H460, 48 h; how it was run: as §1
OVCAR-5 = assay: Antitumor activity against human OVCAR5 cells after 48 hrs by SRB assay; conditions: OVCAR-5, 48 h; how it was run: as §1
SK-MEL-5 = assay: Cytotoxicity against human SK-MEL-5 cells assessed as cellular growth at 10 uM after 48 hrs by SRB assay
How it was run: (§3)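 NCI-60 panel lines grown in RPMI 1640 with 5% FBS and 2 mM L-glutamine. Plated at 5000–40,000 cells/well and preincubated 24 h at 37 °C, 5% CO₂, with time-zero plates fixed in TCA. Compounds, dissolved in DMSO and diluted in medium, were applied for 48 h. Cells were TCA-fixed (10% final for adherent, 16% for suspension) and stained with 0.4% SRB in 1% acetic acid. Dye was solubilised in 10 mM Tris base and read at 515 nm; growth was expressed as a percentage of untreated control.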

CAKI-1 = assay: Antitumor activity against human Caki1 cells after 48 hrs by SRB assay; conditions: CAKI-1, 48 h; how it was run: as §1
ACHN = assay: Antitumor activity against human ACHN cells after 48 hrs by SRB assay; how it was run: as §1
NCI-H23 = assay: Antitumor activity against human NCI-H23 cells after 48 hrs by SRB assay; conditions: NCI-H23, 48 h; how it was run: as §1
[1] = Antitumor activity against human Hs 578T cells after 48 hrs by SRB assay; conditions: for CC50: read-out: LC50 (the source's name); how it was run: as §1
OVCAR-4 = assay: Cytotoxicity against human OVCAR4 cells assessed as cellular growth at 10 uM after 48 hrs by SRB assay; how it was run: as §3
SNB-19 = assay: Cytotoxicity against human SNB19 cells assessed as cellular growth at 10 uM after 48 hrs by SRB assay; how it was run: as §3
PC-3 = assay: Antitumor activity against human PC3 cells after 48 hrs by SRB assay; conditions: PC-3, 48 h; how it was run: as §1
Malme-3M = assay: Cytotoxicity against human MALME-3M cells assessed as cellular growth at 10 uM after 48 hrs by SRB assay; how it was run: as §3
KM12 = assay: Cytotoxicity against human KM12 cells assessed as cellular growth at 10 uM after 48 hrs by SRB assay
How it was run: (§4)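 NCI60 single-dose screen of cells in RPMI 1640 with 5% FBS and 2 mM L-glutamine, preincubated 24 h at 37 °C, 5% CO₂. Cells were then exposed 48 h to compound added from DMSO stock. TCA-fixed, stained with 0.4% SRB in 1% acetic acid, dye solubilised in 10 mM Tris base and read at 515 nm. Growth is given as percent of untreated control.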

IGROV-1 = assay: Cytotoxicity against human IGROV1 cells assessed as cellular growth at 10 uM after 48 hrs by SRB assay; how it was run: as §4
SK-MEL-2 = assay: Cytotoxicity against human SK-MEL-2 cells assessed as cellular growth at 10 uM after 48 hrs by SRB assay; how it was run: as §3
MCF7 = assay: Cytotoxicity against human MCF7 cells assessed as cellular growth at 10 uM after 48 hrs by SRB assay; how it was run: as §3
HT-29 = assay: Cytotoxicity against human HT-29 cells assessed as cellular growth at 10 uM after 48 hrs by SRB assay; how it was run: as §4
T47D = assay: Cytotoxicity against human T47D cells assessed as cellular growth at 10 uM after 48 hrs by SRB assay; how it was run: as §3
[2] = read-out: LC50 (the source's name)
[3] = read-out: pLC50 (the source's name) (converted)

COc1cc(/C(=C2\O[C@@H]([C@H]3COC(C)(C)O3)[C@H]3OC(C)(C)O[C@@H]23)c2ccc3ccccc3c2)cc(OC)c1OC
GI50 (NCI/ADR-RES): 4.26 µM | LC50 (NCI/ADR-RES): > 100 µM | TGI (NCI/ADR-RES): 22.3 µM | GI50 (786-0): 2300 nM | LC50 (786-0): 8.6 µM | TGI (786-0): 4.47 µM | GI50 (SNB-75): 2890 nM | TGI (SNB-75): 7.44 µM | CC50 (SNB-75): > 100 µM | CC50 (HCT-15; [2]): > 100 µM | CC50 (HCT-15; [3]): > 100 µM | GI50 (SN12C; read-out: GI50): 3.65 µM | CC50 (SN12C; [2]): > 100 µM | TGI (SN12C; read-out: TGI): > 100 µM | GI50 (SN12C; read-out: pGI50 (converted)): 3.16 µM | CC50 (SN12C; [3]): > 100 µM | TGI (SN12C; read-out: pTGI): > 100 µM | GI50 (NCI-H460; read-out: GI50): 4.1 µM | CC50 (NCI-H460; [2]): > 100 µM | TGI (NCI-H460; read-out: TGI): > 100 µM | GI50 (NCI-H460; read-out: pGI50 (converted)): 4.07 µM | CC50 (NCI-H460; [3]): > 100 µM | TGI (NCI-H460; read-out: pTGI): > 100 µM | GI50 (OVCAR-5; read-out: GI50): 14 µM | CC50 (OVCAR-5; [2]): > 100 µM | TGI (OVCAR-5; read-out: TGI): > 100 µM | GI50 (OVCAR-5; read-out: pGI50 (converted)): 3.89 µM | CC50 (OVCAR-5; [3]): > 100 µM | TGI (OVCAR-5; read-out: pTGI (converted)): 7.94 µM | Activity (SK-MEL-5): 38.25% | GI50 (CAKI-1; read-out: GI50): 4.54 µM | CC50 (CAKI-1; [2]): > 100 µM | TGI (CAKI-1; read-out: TGI): > 100 µM | GI50 (CAKI-1; read-out: pGI50 (converted)): 3.63 µM | CC50 (CAKI-1; [3]): > 100 µM | TGI (CAKI-1; read-out: pTGI (converted)): > 100 µM | GI50 (ACHN; read-out: GI50): 4.39 µM | CC50 (ACHN; [2]): > 100 µM | TGI (ACHN; read-out: TGI): > 100 µM | GI50 (ACHN; read-out: pGI50 (converted)): 4.57 µM | CC50 (ACHN; [3]): > 100 µM | TGI (ACHN; read-out: pTGI): > 100 µM | GI50 (NCI-H23; read-out: GI50): 5.43 µM | CC50 (NCI-H23; [2]): > 100 µM | TGI (NCI-H23; read-out: TGI): > 100 µM | GI50 (NCI-H23; read-out: pGI50 (converted)): 5.37 µM | CC50 (NCI-H23; [3]): > 100 µM | TGI (NCI-H23; read-out: pTGI (converted)): > 100 µM | GI50 [1]: 4.44 µM | TGI [1]: 53.4 µM | CC50 [1]: > 100 µM | Activity (OVCAR-4): 25.7% | Activity (SNB-19): 29% | GI50 (PC-3; read-out: GI50): 5.71 µM | CC50 (PC-3; [2]): > 100 µM | TGI (PC-3; read-out: TGI): > 100 µM | GI50 (PC-3; read-out: pGI50 (converted)): 5.75 µM | CC50 (PC-3; [3]): > 100 µM | TGI (PC-3; read-out: pTGI): > 100 µM | Activity (Malme-3M): -25.39% | Activity (KM12): 33.42% | Activity (IGROV-1): -21.44% | Activity (SK-MEL-2): -49.67% | Activity (MCF7): 22.8% | Activity (HT-29): 40.98%

COc1ccc(/C(=C2\O[C@@H]([C@H]3COC(C)(C)O3)[C@H]3OC(C)(C)O[C@@H]23)c2cc(OC)c(OC)c(OC)c2)cc1O
GI50 (NCI/ADR-RES): 4.26 µM | LC50 (NCI/ADR-RES): > 100 µM | TGI (NCI/ADR-RES): 22.3 µM | GI50 (786-0): 2300 nM | LC50 (786-0): 8.6 µM | TGI (786-0): 4.47 µM | GI50 (SNB-75): 2890 nM | TGI (SNB-75): 7.44 µM | CC50 (SNB-75): > 100 µM | CC50 (HCT-15; [2]): > 100 µM | CC50 (HCT-15; [3]): > 100 µM | CC50 (SN12C; [2]): > 100 µM | TGI (SN12C; read-out: TGI): > 100 µM | GI50 (SN12C; read-out: pGI50 (converted)): 8.91 µM | CC50 (SN12C; [3]): > 100 µM | TGI (SN12C; read-out: pTGI): > 100 µM | GI50 (NCI-H460; read-out: GI50): 29.3 µM | CC50 (NCI-H460; [2]): > 100 µM | TGI (NCI-H460; read-out: TGI): > 100 µM | GI50 (NCI-H460; read-out: pGI50 (converted)): 29.5 µM | CC50 (NCI-H460; [3]): > 100 µM | TGI (NCI-H460; read-out: pTGI): > 100 µM | GI50 (OVCAR-5; read-out: GI50): 59.6 µM | CC50 (OVCAR-5; [2]): > 100 µM | TGI (OVCAR-5; read-out: TGI): > 100 µM | GI50 (OVCAR-5; read-out: pGI50 (converted)): 60.3 µM | CC50 (OVCAR-5; [3]): > 100 µM | TGI (OVCAR-5; read-out: pTGI (converted)): > 100 µM | Activity (SK-MEL-5): 61.79% | GI50 (CAKI-1; read-out: GI50): 14.6 µM | CC50 (CAKI-1; [2]): > 100 µM | TGI (CAKI-1; read-out: TGI): 42.2 µM | GI50 (CAKI-1; read-out: pGI50 (converted)): 14.8 µM | CC50 (CAKI-1; [3]): > 100 µM | TGI (CAKI-1; read-out: pTGI (converted)): 42.7 µM | GI50 (ACHN; read-out: GI50): 15.4 µM | CC50 (ACHN; [2]): > 100 µM | TGI (ACHN; read-out: TGI): > 100 µM | GI50 (ACHN; read-out: pGI50 (converted)): 15.5 µM | CC50 (ACHN; [3]): > 100 µM | TGI (ACHN; read-out: pTGI): > 100 µM | GI50 (NCI-H23; read-out: GI50): 21.8 µM | CC50 (NCI-H23; [2]): > 100 µM | TGI (NCI-H23; read-out: TGI): 74.9 µM | GI50 (NCI-H23; read-out: pGI50 (converted)): 20.9 µM | CC50 (NCI-H23; [3]): > 100 µM | TGI (NCI-H23; read-out: pTGI (converted)): 74.1 µM | Activity (T47D): 115.08% | GI50 [1]: 4.44 µM | TGI [1]: 53.4 µM | CC50 [1]: > 100 µM | Activity (OVCAR-4): 105.57% | Activity (SNB-19): 27.56% | CC50 (PC-3; [2]): > 100 µM | TGI (PC-3; read-out: TGI): > 100 µM | GI50 (PC-3; read-out: pGI50 (converted)): 4.17 µM | CC50 (PC-3; [3]): > 100 µM | TGI (PC-3; read-out: pTGI): > 100 µM | Activity (Malme-3M): 69.57% | Activity (KM12): 5.71% | Activity (IGROV-1): 92.61% | Activity (MCF7): 60.66% | Activity (HT-29): 113.24%
